Laboratory results reported in ChEMBL document CHEMBL3861959, “Synthesis and antiproliferative evaluation of novel 2-(4H-1,2,4-triazole-3-ylthio)acetamide derivatives as inducers of apoptosis in cancer cells” (Eur J Med Chem, 2016).
Converted amounts (≈) assume the structure as drawn.

How the values were obtained:
[1] = Cytotoxicity against human A549 cells assessed as cell growth at 10^-5 M after 48 hrs by SRB assay relative to control; assay type: functional; conditions: A549, 48 h, read-out: Activity
Outline: (§1)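 NCI single-dose primary screen run under the US NCI protocol. Compounds tested at 10 µM across the 60-cell-line panel, with growth percent reported for each line.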

[2] = Cytotoxicity against human NCI-H322M cells assessed as cell growth at 10^-5 M after 48 hrs by SRB assay relative to control; assay type: functional; conditions: read-out: Activity; outline: as §1
[3] = Cytotoxicity against human SK-MEL-28 cells assessed as cell growth at 10^-5 M after 48 hrs by SRB assay relative to control; assay type: functional; conditions: SK-MEL-28, 48 h, read-out: Activity
Outline: (§2)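 Single-dose NCI 60-cell-line screen run under the US NCI protocol. Compounds tested at 10 µM. Read-out is growth percent for each cell line.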

[4] = Cytotoxicity against human M14 cells assessed as cell growth at 10^-5 M after 48 hrs by SRB assay relative to control; assay type: functional; conditions: M14, 48 h, read-out: Activity; outline: as §1
[5] = Cytotoxicity against human 786-0 cells assessed as cell growth at 10^-5 M after 48 hrs by SRB assay relative to control; assay type: functional; conditions: 786-0, 48 h, read-out: Activity; outline: as §1
[6] = Cytotoxicity against human MDA-MB-435 cells assessed as cell growth at 10^-5 M after 48 hrs by SRB assay relative to control; assay type: functional; conditions: MDA-MB-435, 48 h, read-out: Activity; outline: as §1
[7] = Cytotoxicity against human SF268 cells assessed as cell growth at 10^-5 M after 48 hrs by SRB assay relative to control; assay type: functional; conditions: SF-268, 48 h, read-out: Activity; outline: as §1
[8] = Cytotoxicity against human SF539 cells assessed as cell growth at 10^-5 M after 48 hrs by SRB assay relative to control; assay type: functional; conditions: SF-539, 48 h, read-out: Activity; outline: as §2
[9] = system: Human immunodeficiency virus 1; experiment: Antiviral activity against HIV1 3B infected in human MT4 cells assessed as protection against virus-induced cytopathic effect after 5 days MTT assay; assay type: functional, cell-based; conditions: Human immunodeficiency virus 1, 3B, MT4, 120 h
Outline: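 HIV-1 strain IIIB and HIV-2 strain ROD in MT-4 cells, MTT-based. Test compounds in serial five-fold dilutions, in triplicate wells run alongside mock-infected cells, with untreated infected and mock controls. MT-4 cells resuspended at 6 × 10^5 cells/mL. Absorbance read at 540 and 690 nm, median OD of three wells. EC50 is the 50% effective concentration.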

[10] = Cytotoxicity against human HCT116 cells assessed as cell growth at 10^-5 M after 48 hrs by SRB assay relative to control; assay type: functional; conditions: HCT-116, 48 h, read-out: Activity; outline: as §1
[11] = Cytotoxicity against human RXF393 cells assessed as cell growth at 10^-5 M after 48 hrs by SRB assay relative to control; assay type: functional; conditions: RXF 393, 48 h, read-out: Activity; outline: as §1
[12] = Cytotoxicity against human MCF7 cells assessed as cell growth at 10^-5 M after 48 hrs by SRB assay relative to control; assay type: functional; conditions: MCF7, 48 h, read-out: Activity; outline: as §1
[13] = Cytotoxicity against human EKVX cells assessed as cell growth at 10^-5 M after 48 hrs by SRB assay relative to control; assay type: functional; conditions: read-out: Activity; outline: as §1
[14] = Cytotoxicity against human MT4 cells assessed as decrease in cell viability after 5 days by MTT assay; assay type: toxicity, cell-based
Outline: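 MT-4 cells in mock-infected wells of the anti-HIV MTT setup. Compounds in serial five-fold dilutions in triplicate, cells at 6 × 10^5 cells/mL. Absorbance at 540 and 690 nm, median OD of three wells. CC50 is the concentration that lowers OD540 of the mock-infected control by 50%.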

[15] = Cytotoxicity against human LOXIMVI cells assessed as cell growth at 10^-5 M after 48 hrs by SRB assay relative to control; assay type: functional; conditions: LOX IMVI, read-out: Activity; outline: as §1
[16] = Cytotoxicity against human UACC62 cells assessed as cell growth at 10^-5 M after 48 hrs by SRB assay relative to control; assay type: functional; conditions: UACC-62, 48 h, read-out: Activity; outline: as §2
[17] = Selectivity index, ratio of CC50 for human MT4 cells to EC50 for HIV2 ROD; assay type: toxicity, cell-based; conditions: read-out: Ratio CC50/EC50
Outline: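 HIV-1 IIIB and HIV-2 ROD tested in MT-4 cells by MTT. Serial fivefold dilutions of compound added to triplicate mock- and virus-infected wells. MT-4 cells at 6 × 10^5 cells/mL. Absorbance read at 540/690 nm; median OD of three wells used. CC50 is the concentration reducing mock-infected OD540 by 50%. […]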

[18] = Cytotoxicity against human RPMI8226 cells assessed as cell growth at 10^-5 M after 48 hrs by SRB assay relative to control; assay type: functional; conditions: RPMI-8226, 48 h, read-out: Activity; outline: as §1
[19] = Cytotoxicity against human HL-60(TB) cells assessed as cell growth at 10^-5 M after 48 hrs by SRB assay relative to control; assay type: functional; conditions: HL-60, 48 h, read-out: Activity
Outline: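 NCI-60 one-dose primary screen run by the US NCI under its protocol. Single concentration of 10 µM across the 60-line human tumour panel, which includes HL-60(TB). Read-out is growth percent for each cell line. Lines reduced to about 32% growth or less are taken forward to full-panel testing over a 5-log dose range.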

[20] = Cytotoxicity against human NCI-H226 cells assessed as cell growth at 10^-5 M after 48 hrs by SRB assay relative to control; assay type: functional; conditions: NCI-H226, 48 h, read-out: Activity; outline: as §1
[21] = Cytotoxicity against human SR cells assessed as cell growth at 10^-5 M after 48 hrs by SRB assay relative to control; assay type: functional; conditions: read-out: Activity; outline: as §2
[22] = Cytotoxicity against human KM12 cells assessed as cell growth at 10^-5 M after 48 hrs by SRB assay relative to control; assay type: functional; conditions: KM12, 48 h, read-out: Activity; outline: as §1
[23] = Cytotoxicity against human SN12C cells assessed as cell growth at 10^-5 M after 48 hrs by SRB assay relative to control; assay type: functional; conditions: read-out: Activity; outline: as §2
[24] = Cytotoxicity against human NCI-H460 cells assessed as cell growth at 10^-5 M after 48 hrs by SRB assay relative to control; assay type: functional; conditions: NCI-H460, 48 h, read-out: Activity; outline: as §1
[25] = Cytotoxicity against human SW620 cells assessed as cell growth at 10^-5 M after 48 hrs by SRB assay relative to control; assay type: functional; conditions: SW-620, 48 h, read-out: Activity; outline: as §2
[26] = Cytotoxicity against human SK-MEL-2 cells assessed as cell growth at 10^-5 M after 48 hrs by SRB assay relative to control; assay type: functional; conditions: SK-MEL-2, 48 h, read-out: Activity; outline: as §2
[27] = Cytotoxicity against human SNB19 cells assessed as cell growth at 10^-5 M after 48 hrs by SRB assay relative to control; assay type: functional; conditions: SNB-19, 48 h, read-out: Activity; outline: as §2
[28] = Cytotoxicity against human NCI-H23 cells assessed as cell growth at 10^-5 M after 48 hrs by SRB assay relative to control; assay type: functional; conditions: NCI-H23, 48 h, read-out: Activity; outline: as §1
[29] = Cytotoxicity against human HCT15 cells assessed as cell growth at 10^-5 M after 48 hrs by SRB assay relative to control; assay type: functional; conditions: HCT-15, 48 h, read-out: Activity; outline: as §1

| SMILES | growth at 10 µM [1] | growth at 10 µM [2] | growth at 10 µM [3] | growth at 10 µM [4] | growth at 10 µM [5] | growth at 10 µM [6] | growth at 10 µM [7] | growth at 10 µM [8] | EC50 [9] | growth at 10 µM [10] | growth at 10 µM [11] | growth at 10 µM [12] | growth at 10 µM [13] | CC50 at 120 h [14] | growth at 10 µM [15] | growth at 10 µM [16] | selectivity ratio [17] | growth at 10 µM [18] | growth at 10 µM [19] | growth at 10 µM [20] | also measured |
| --- | --- | --- | --- | --- | --- | --- | --- | --- | --- | --- | --- | --- | --- | --- | --- | --- | --- | --- | --- | --- | --- |
| Cc1ccc(C(C)C)c(OCc2nnc(SCC(=O)Nc3ccc(S(N)(=O)=O)cc3)n2Cc2ccccc2)c1 | 50.6% | 89.3% | 89.3% | 87.3% | 92.3% | 76.2% | 74% | 89.5% | > 13 µg/mL | 66.1% | 70.6% | 50% | 55.5% | 13 µg/mL (≈ 23 µM) | 68.2% | 51.2% | < 1 | 40.8% | 68.2% | 66.6% | growth at 10 µM [21]: 65.1%; growth at 10 µM [22]: 54.3%; growth at 10 µM [23]: 81.6%; growth at 10 µM [24]: 76.4%; growth at 10 µM [25]: 91.7%; growth at 10 µM [26]: 80.9%; growth at 10 µM [27]: 88.4%; growth at 10 µM [28]: 63.8%; growth at 10 µM [29]: 64.2% |
| Cc1ccc(C(C)C)c(OCc2nnc(SCC(=O)Nc3ccc(Cl)cc3)n2Cc2ccccc2)c1 | 27.9% | 72.5% | 113% | 99% | 38.9% | 103% | 88.6% | 85.4% | > 65.9 µg/mL | 52.9% | 101% | 75.7% | 69.6% | 65.9 µg/mL (≈ 126 µM) | 64.4% | 94% | < 1 | 83.8% | 83.9% | 88% | growth at 10 µM [21]: -6.63%; growth at 10 µM [22]: 76.9%; growth at 10 µM [23]: 56.5%; growth at 10 µM [24]: 17.7%; growth at 10 µM [25]: 65.9%; growth at 10 µM [26]: 108%; growth at 10 µM [27]: 80.3%; growth at 10 µM [28]: 80.6%; growth at 10 µM [29]: 76.7% |
| CC(=O)Nc1ccc(OCc2nnc(SCC(=O)Nc3ccc(Br)cc3)n2Cc2ccccc2)cc1 | 78.5% | 81.2% | 102% | 43.5% | 91.1% | 66% | 70.9% | 92.8% | > 3.99 µg/mL | 53.2% | 101% | 70.2% | 70% | ≥ 3.99 µg/mL | 33.4% | 32.5% | ≤ 1 | 72.2% | 63.8% | 80.3% | growth at 10 µM [21]: 97.7%; growth at 10 µM [22]: 56.4%; growth at 10 µM [23]: 85.7%; growth at 10 µM [24]: 74.3%; growth at 10 µM [25]: 59%; growth at 10 µM [26]: 72.2%; growth at 10 µM [27]: 92.3%; growth at 10 µM [28]: 75.2%; growth at 10 µM [29]: 60.4% |
